For experiment [1], the species on record is Homo sapiens. Put plainly: In vitro agonist efficacy against polymorphonuclear leukocyte (PMNL) chemokinesis. The arrangement: concentration or dose not given beside the values.
The species named for experiment [2] is Homo sapiens. The experiment in a line: In vitro potency against polymorphonuclear leukocyte (PMNL) chemokinesis. It counts as functional. The gist of the method: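 PMNL chemokinesis run over half-log concentration steps based on the binding Ki; EC50 obtained by least-squares regression as the concentration giving 50% of that peptide's own maximal response.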

Experiment [3] relates to Cavia porcellus. Put plainly: In vivo agonist efficacy by its ability to cause evans blue dye leakage as a marker of increased vascular permeability when injected intradermally in guinea pig. It counts as functional. Further details: concentration or dose not given beside the values. A digest of the protocol: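 Guinea pig, intradermal injection of peptide at a single high concentration; Evans blue dye leakage read as vascular permeability increase, compared with the maximal response to a control rC5a injection included in each test group.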

For experiment [4], the system named is Cavia porcellus. The experiment in a line: In vivo potency by its ability to cause evans blue dye leakage as a marker of increased vascular permeability when injected intradermally in guinea pig. It counts as functional, organism-based.
Experiment [5] has as its target T1, C5a anaphylatoxin chemotactic receptor 1 (Homo sapiens, UniProt P21730).
T1 sequence (P21730 whole entry): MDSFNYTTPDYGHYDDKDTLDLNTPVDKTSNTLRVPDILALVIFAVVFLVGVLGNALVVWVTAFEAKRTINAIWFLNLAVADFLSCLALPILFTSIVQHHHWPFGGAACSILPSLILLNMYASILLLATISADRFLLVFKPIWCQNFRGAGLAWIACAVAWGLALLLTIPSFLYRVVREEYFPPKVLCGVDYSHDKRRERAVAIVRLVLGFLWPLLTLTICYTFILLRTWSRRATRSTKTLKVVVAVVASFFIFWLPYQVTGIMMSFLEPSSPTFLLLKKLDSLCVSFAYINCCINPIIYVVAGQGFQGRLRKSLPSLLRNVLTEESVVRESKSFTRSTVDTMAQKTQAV
The experiment in a line: Inhibitory activity against [125I]-rC5a binding to C5a anaphylatoxin chemotactic receptor in human polymorphonuclear leukocyte (PMNL) membranes. The gist of the method: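 Competition binding on human PMNL membrane fragments, peptides displacing ¹²⁵I-labelled recombinant C5a. Inhibition binding data converted to apparent dissociation constant (Ki) by the Cheng–Prusoff method.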

Square brackets hold non-standard residues; d marks the D form. Peptide text beside a SMILES is read from it. * marks the point of attachment. His(τ-Me) = Cn1cnc(C[C@H](N)C(=O)O)c1; His(π-Me) = Cn1cncc1C[C@H](N)C(=O)O; Hydrocinnamoyl = O=C(CCc1ccccc1)*; hPhe = N[C@@H](CCc1ccccc1)C(=O)O; Cha = N[C@@H](CC1CCCCC1)C(=O)O; Phg = N[C@H](C(=O)O)c1ccccc1

Usually EC50 stands for the concentration that produces a half-maximal response. As for `CSCC[C@H](NC(=O)[C@H](CC(=O)O)NC(=O)[C@H](CCCCN)NC(=O)[C@@H](N)CCc1ccccc1)C(=O)N[C@@H](CCC(N)=O)C(=O)N[C@@H](CC(C)C)C(=O)NCC(=O)N[C@@H](CCCN=C(N)N)C(=O)O` (H-[hPhe]KDMQLGR-OH), in the experiment filed under Homo sapiens [1], the Activity is 162%. Besides, in the experiment listed under Homo sapiens [2], the EC50 worked out at 15 µM.

With H-ISFKDMQLGR-OH, the Activity in the experiment listed under Homo sapiens [1] is given as 76%; in the experiment on Cavia porcellus [3], 54%. In addition, the results for the EC50 in the experiment with Cavia porcellus [4] and in the experiment listed under Homo sapiens [2] were below 100 µM and 0.72 µM, respectively.

In the experiment listed under Homo sapiens [1], H-HKDMQLGR-OH had an Activity of 129%. In the experiment listed under Homo sapiens [2], this compound showed an EC50 of 110 µM.

In general, Ki refers to a dissociation constant, usually derived from enzyme kinetics or from competition with a known ligand. In turn, `CSCC[C@H](NC(=O)[C@H](CC(=O)O)NC(=O)[C@H](CCCCN)NC(=O)[C@@H](N)CCc1ccccc1)C(=O)N[C@@H](CCC(N)=O)C(=O)N[C@@H](CC(C)C)C(=O)NCC(=O)N[C@@H](CCCNC(=N)N)C(=O)O` (H-[hPhe]KDMQLGR-OH) registered a Ki in experiment [5] of 36 µM.

For the compound Ac-FKDMQLGR-OH [listing 1 of 2 here], in the experiment filed under Homo sapiens [1], the Activity is recorded as 76%.

Compound `CSCC[C@H](NC(=O)[C@H](CC(=O)O)NC(=O)[C@H](CCCCN)NC(=O)[C@H](N)Cc1ccccc1)C(=O)N[C@@H](CCC(N)=O)C(=O)N[C@@H](CC(C)C)C(=O)NCC(=O)N[C@@H](CCCN=C(N)N)C(=O)O` registered an Activity in the experiment listed under Homo sapiens [1] of 70%. For the same compound, affinity in experiment [5] was put at a Ki of 79 µM. The same compound had an EC50 in the experiment filed under Homo sapiens [2] of 80 µM.

`CSCC[C@H](NC(=O)[C@H](CC(=O)O)NC(=O)[C@H](CCCCN)NC(=O)CCc1ccccc1)C(=O)N[C@@H](CCC(N)=O)C(=O)N[C@@H](CC(C)C)C(=O)NCC(=O)N[C@@H](CCCNC(=N)N)C(=O)O` (Hydrocinnamoyl-KDMQLGR-OH) had a Ki in experiment [5] of 4.4 µM.

For `CSCC[C@H](NC(=O)[C@H](CC(=O)O)NC(=O)[C@H](CCCCN)NC(=O)[C@@H](N)c1ccccc1)C(=O)N[C@@H](CCC(N)=O)C(=O)N[C@@H](CC(C)C)C(=O)NCC(=O)N[C@@H](CCCN=C(N)N)C(=O)O` (H-[Phg]KDMQLGR-OH) [listing 1 of 2 here], the affinity in experiment [5] corresponds to a Ki of 31 µM. Also, a half-maximal response in the experiment filed under Homo sapiens [2] (EC50) required 10 µM.

For the compound `CSCC[C@H](NC(=O)[C@H](CC(=O)O)NC(=O)[C@H](CCCCN)NC(=O)[C@@H](N)CC1CCCCC1)C(=O)N[C@@H](CCC(N)=O)C(=O)N[C@@H](CC(C)C)C(=O)NCC(=O)N[C@@H](CCCNC(=N)N)C(=O)O` (H-[Cha]KDMQLGR-OH), the affinity in experiment [5], expressed as Ki, was 13 µM.

In turn, `CSCC[C@H](NC(=O)[C@H](CC(=O)O)NC(=O)[C@H](CCCCN)NC(=O)[C@@H](N)CC1CCCCC1)C(=O)N[C@@H](CCC(N)=O)C(=O)N[C@@H](CC(C)C)C(=O)NCC(=O)N[C@@H](CCCN=C(N)N)C(=O)O` (H-[Cha]KDMQLGR-OH) [listing 1 of 2 here] showed an Activity in the experiment filed under Homo sapiens [1] of 154%.

For the compound `CSCC[C@H](NC(=O)[C@H](CC(=O)O)NC(=O)[C@H](CCCCN)NC(=O)CCc1ccccc1)C(=O)N[C@@H](CCC(N)=O)C(=O)N[C@@H](CC(C)C)C(=O)NCC(=O)N[C@@H](CCCN=C(N)N)C(=O)O` (Hydrocinnamoyl-KDMQLGR-OH), the Activity in the experiment filed under Homo sapiens [1] stood at 84%. In addition, in the experiment listed under Homo sapiens [2], it took 0.8 µM to reach a half-maximal effect (EC50).

The compound `CSCC[C@H](NC(=O)[C@H](CC(=O)O)NC(=O)[C@H](CCCCN)NC(=O)[C@@H](N)c1ccccc1)C(=O)N[C@@H](CCC(N)=O)C(=O)N[C@@H](CC(C)C)C(=O)NCC(=O)N[C@@H](CCCN=C(N)N)C(=O)O` (H-[Phg]KDMQLGR-OH) [listing 2 of 2 here] showed an Activity in the experiment listed under Homo sapiens [1] of 72%.

Consider `CSCC[C@H](NC(=O)[C@H](CC(=O)O)NC(=O)[C@H](CCCCN)NC(=O)[C@@H](N)Cc1cccs1)C(=O)N[C@@H](CCC(N)=O)C(=O)N[C@@H](CC(C)C)C(=O)NCC(=O)N[C@@H](CCCN=C(N)N)C(=O)O` [listing 1 of 2 here], for which the EC50 in the experiment on Cavia porcellus [4] is below 1000 µM; in the experiment filed under Homo sapiens [2], 0.53 µM.

In the case of `CSCC[C@H](NC(=O)[C@H](CC(=O)O)NC(=O)[C@H](CCCCN)NC(=O)[C@@H](N)Cc1cccs1)C(=O)N[C@@H](CCC(N)=O)C(=O)N[C@@H](CC(C)C)C(=O)NCC(=O)N[C@@H](CCCN=C(N)N)C(=O)O` [listing 2 of 2 here], in the experiment listed under Homo sapiens [1], the Activity is 142%.

Regarding H-ANISFKDMQLGR-OH, the Activity in the experiment listed under Homo sapiens [1] is given as 85%; with Cavia porcellus [3], 69%. Besides, the figures for the EC50 in the experiment on Cavia porcellus [4] and in the experiment listed under Homo sapiens [2] were below 100 µM and 0.25 µM, respectively.

Turning to `CSCC[C@H](NC(=O)[C@H](CC(=O)O)NC(=O)[C@H](CCCCN)NC(=O)[C@@H](N)Cc1cn(C)cn1)C(=O)N[C@@H](CCC(N)=O)C(=O)N[C@@H](CC(C)C)C(=O)NCC(=O)N[C@@H](CCCNC(=N)N)C(=O)O` (H-[His(τ-Me)]KDMQLGR-OH) [listing 1 of 2 here], the Ki in experiment [5] amounted to 58 µM. In the experiment filed under Homo sapiens [2], the EC50 was determined as 17 µM.

On to `CSCC[C@H](NC(=O)[C@H](CC(=O)O)NC(=O)[C@H](CCCCN)NC(=O)[C@@H](N)Cc1cn(C)cn1)C(=O)N[C@@H](CCC(N)=O)C(=O)N[C@@H](CC(C)C)C(=O)NCC(=O)N[C@@H](CCCNC(=N)N)C(=O)O` (H-[His(τ-Me)]KDMQLGR-OH) [listing 2 of 2 here], for which, in the experiment filed under Homo sapiens [1], the Activity came out at 90%.

For `CSCC[C@H](NC(=O)[C@H](CC(=O)O)NC(=O)[C@H](CCCCN)NC(=O)[C@@H](N)CC1CCCCC1)C(=O)N[C@@H](CCC(N)=O)C(=O)N[C@@H](CC(C)C)C(=O)NCC(=O)N[C@@H](CCCN=C(N)N)C(=O)O` (H-[Cha]KDMQLGR-OH) [listing 2 of 2 here], the response in the experiment filed under Homo sapiens [2] was half-maximal at 3 µM (EC50).

Ac-FKDMQLGR-OH [listing 2 of 2 here] displayed an inhibition constant (Ki) in experiment [5] of 0.2 µM. For the same compound, the concentration for a half-maximal effect (EC50) in the experiment filed under Homo sapiens [2] worked out at 0.44 µM.

Turning to `CSCC[C@H](NC(=O)[C@H](CC(=O)O)NC(=O)[C@H](CCCCN)NC(=O)[C@@H](N)Cc1ccccc1)C(=O)N[C@@H](CCC(N)=O)C(=O)N[C@@H](CC(C)C)C(=O)NCC(=O)N[C@@H](CCCN=C(N)N)C(=O)O`, the values for the Activity in the experiment listed under Homo sapiens [1] and with Cavia porcellus [3] were 132% and 60%, respectively. Moreover, the Ki in experiment [5] came out at 0.26 µM. Also, the EC50 in the experiment with Cavia porcellus [4] is below 1000 µM; in the experiment filed under Homo sapiens [2], 0.46 µM.

`CSCC[C@H](NC(=O)[C@H](CC(=O)O)NC(=O)[C@H](CCCCN)NC(=O)[C@H](N)Cc1cccs1)C(=O)N[C@@H](CCC(N)=O)C(=O)N[C@@H](CC(C)C)C(=O)NCC(=O)N[C@@H](CCCN=C(N)N)C(=O)O` yielded an Activity in the experiment with Cavia porcellus [3] of 85%.

Turning to H-LRANISFKDMQLGR-OH, the Activity in the experiment listed under Homo sapiens [1] amounted to 133%; in the experiment on Cavia porcellus [3] it was 116%. This compound also registered a Ki in experiment [5] of 0.81 µM. Also, the 50% effective concentration (EC50) in the experiment with Cavia porcellus [4] was below 300 µM; in the experiment filed under Homo sapiens [2], 1.6 µM.

In the case of `CSCC[C@H](NC(=O)[C@H](CC(=O)O)NC(=O)[C@H](CCCCN)NC(=O)[C@@H](N)Cc1cccs1)C(=O)N[C@@H](CCC(N)=O)C(=O)N[C@@H](CC(C)C)C(=O)NCC(=O)N[C@@H](CCCNC(=N)N)C(=O)O`, affinity in experiment [5] was put at a Ki of 2.1 µM.

`CSCC[C@H](NC(=O)[C@H](CC(=O)O)NC(=O)[C@H](CCCCN)NC(=O)[C@@H](N)Cc1cncn1C)C(=O)N[C@@H](CCC(N)=O)C(=O)N[C@@H](CC(C)C)C(=O)NCC(=O)N[C@@H](CCCN=C(N)N)C(=O)O` (H-[His(π-Me)]KDMQLGR-OH) displayed an Activity in the experiment listed under Homo sapiens [1] of 88%. Also, the Ki in experiment [5] turned out to be 180 µM. In the experiment listed under Homo sapiens [2], the half-maximal effective concentration (EC50) came to 110 µM.

Values taken from ChEMBL document CHEMBL1126196, “Improvements in the minimum binding sequence of C5a: examination of His-67” (J Med Chem, 1992).
